Experimental data published in ChEMBL document CHEMBL1147762, “A new chemical tool for exploring the physiological function of the PDE2 isozyme” (Bioorg Med Chem Lett, 2006).

Tests used:
[1] = target: cAMP and cAMP-inhibited cGMP 3',5'-cyclic phosphodiesterase 10A (Homo sapiens, UniProt Q9Y233); test: Inhibitory activity against PDE10 by scintillation proximity assay
Summary of the method: (§1)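 Phosphodiesterase inhibition run as a scintillation proximity assay, with enzyme at a concentration in the linear range. Final substrate was 1 µM, below one-third of the enzyme K_M, so that IC50 approximates Ki. Values are means of n experiments with standard deviation.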

Phosphodiesterase 3 = Phosphodiesterase 3 (Homo sapiens, UniProt Q14432+Q13370); test: Inhibitory activity against PDE3 by scintillation proximity assay; assay type: protein assay; summary of the method: as §1
[2] = Apical Caco-2 cell membrane permeability; assay type: ADME, cell-based; conditions: human
[3] = Turbidimetric solubility at pH 7; assay type: ADME, organism-based, Homo sapiens
Phosphodiesterase 1 = Phosphodiesterase 1 (Homo sapiens, UniProt P54750+Q01064+Q14123); test: Inhibitory activity against PDE1 by scintillation proximity assay; assay type: protein assay; summary of the method: as §1
[4] = Basolateral Caco-2 cell membrane permeability; assay type: ADME, cell-based; conditions: human
[5] = target: 3',5'-cyclic-AMP phosphodiesterase 4A (Homo sapiens, UniProt P27815); test: Inhibitory activity against PDE4A by scintillation proximity assay; summary of the method: as §1
[6] = target: High affinity cAMP-specific and IBMX-insensitive 3',5'-cyclic phosphodiesterase 8A (Homo sapiens, UniProt O60658); test: Inhibitory activity against PDE8A by scintillation proximity assay
Summary of the method: (§2)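 Scintillation proximity assay for phosphodiesterase inhibition. Enzyme is used at a concentration within the linear range, and its KM was measured. Final substrate concentration is 1 µM, below one-third of KM, so IC50 approximates Ki. Results are means of n experiments with standard deviation.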

[7] = target: cGMP-dependent 3',5'-cyclic phosphodiesterase (Homo sapiens, UniProt O00408); test: Inhibitory activity against PDE2 by scintillation proximity assay; summary of the method: as §1
[8] = target: High affinity cGMP-specific 3',5'-cyclic phosphodiesterase 9A (Homo sapiens, UniProt O76083); test: Inhibitory activity against PDE9 by scintillation proximity assay; summary of the method: as §2
[9] = Half life in rat liver microsome; assay type: ADME; conditions: liver microsomes
[10] = target: High affinity cAMP-specific and IBMX-insensitive 3',5'-cyclic phosphodiesterase 8B (Homo sapiens, UniProt O95263); test: Inhibitory activity against PDE8B by scintillation proximity assay; summary of the method: as §2
[11] = target: 3',5'-cyclic-AMP phosphodiesterase 4B (Homo sapiens, UniProt Q07343); test: Inhibitory activity against PDE4B by scintillation proximity assay; summary of the method: as §1
[12] = target: cGMP-specific 3',5'-cyclic phosphodiesterase (Homo sapiens, UniProt O76074); test: Inhibitory activity against PDE5 by scintillation proximity assay; summary of the method: as §2
[13] = target: 3',5'-cyclic-AMP phosphodiesterase 4C (Homo sapiens, UniProt Q08493); test: Inhibitory activity against PDE4C by scintillation proximity assay; summary of the method: as §2
[14] = target: 3',5'-cyclic-AMP phosphodiesterase 4D (Homo sapiens, UniProt Q08499); test: Inhibitory activity against PDE4D by scintillation proximity assay; summary of the method: as §2
Chain of 3',5'-cyclic-AMP phosphodiesterase 4D (Q08499 whole entry): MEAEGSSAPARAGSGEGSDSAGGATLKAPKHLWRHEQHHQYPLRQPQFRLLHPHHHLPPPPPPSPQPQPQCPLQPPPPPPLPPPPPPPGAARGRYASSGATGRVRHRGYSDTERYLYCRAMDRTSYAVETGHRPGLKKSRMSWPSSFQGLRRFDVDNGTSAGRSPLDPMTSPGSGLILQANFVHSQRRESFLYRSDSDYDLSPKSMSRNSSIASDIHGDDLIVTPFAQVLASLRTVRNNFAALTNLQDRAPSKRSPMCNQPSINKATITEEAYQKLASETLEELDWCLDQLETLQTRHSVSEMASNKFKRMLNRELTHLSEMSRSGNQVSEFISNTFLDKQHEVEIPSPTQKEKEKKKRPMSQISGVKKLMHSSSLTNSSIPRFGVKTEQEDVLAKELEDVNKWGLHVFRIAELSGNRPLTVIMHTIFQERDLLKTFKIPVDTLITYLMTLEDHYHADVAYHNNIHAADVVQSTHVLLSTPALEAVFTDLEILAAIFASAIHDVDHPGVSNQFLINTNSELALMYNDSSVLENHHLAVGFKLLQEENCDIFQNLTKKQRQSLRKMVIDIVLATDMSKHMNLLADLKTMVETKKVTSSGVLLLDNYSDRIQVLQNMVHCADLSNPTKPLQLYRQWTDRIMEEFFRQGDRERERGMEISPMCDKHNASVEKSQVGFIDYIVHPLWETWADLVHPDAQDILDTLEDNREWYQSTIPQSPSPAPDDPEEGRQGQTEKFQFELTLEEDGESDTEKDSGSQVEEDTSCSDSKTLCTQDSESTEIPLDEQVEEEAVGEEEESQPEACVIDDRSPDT

Chain of 3',5'-cyclic-AMP phosphodiesterase 4B (Q07343 whole entry): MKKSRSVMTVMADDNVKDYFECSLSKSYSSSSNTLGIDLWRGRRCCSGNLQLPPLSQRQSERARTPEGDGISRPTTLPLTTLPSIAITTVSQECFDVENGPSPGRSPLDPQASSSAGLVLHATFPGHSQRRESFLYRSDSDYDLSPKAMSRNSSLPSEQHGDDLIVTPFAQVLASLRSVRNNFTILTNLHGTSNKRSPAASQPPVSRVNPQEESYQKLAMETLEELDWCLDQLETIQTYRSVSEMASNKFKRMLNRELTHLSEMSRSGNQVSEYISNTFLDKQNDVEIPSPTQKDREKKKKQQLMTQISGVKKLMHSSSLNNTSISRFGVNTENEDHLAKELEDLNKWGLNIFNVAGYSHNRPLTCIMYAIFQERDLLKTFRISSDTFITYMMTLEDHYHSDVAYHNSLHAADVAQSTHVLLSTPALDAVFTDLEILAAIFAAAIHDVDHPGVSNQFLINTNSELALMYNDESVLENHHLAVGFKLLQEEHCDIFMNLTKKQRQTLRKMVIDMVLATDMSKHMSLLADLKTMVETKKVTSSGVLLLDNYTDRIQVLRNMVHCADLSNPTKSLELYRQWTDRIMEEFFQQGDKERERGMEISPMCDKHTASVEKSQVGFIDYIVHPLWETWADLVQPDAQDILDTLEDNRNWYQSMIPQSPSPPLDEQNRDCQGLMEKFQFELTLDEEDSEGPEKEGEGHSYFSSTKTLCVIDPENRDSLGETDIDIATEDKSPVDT
Chain of High affinity cAMP-specific and IBMX-insensitive 3',5'-cyclic phosphodiesterase 8A (O60658 whole entry): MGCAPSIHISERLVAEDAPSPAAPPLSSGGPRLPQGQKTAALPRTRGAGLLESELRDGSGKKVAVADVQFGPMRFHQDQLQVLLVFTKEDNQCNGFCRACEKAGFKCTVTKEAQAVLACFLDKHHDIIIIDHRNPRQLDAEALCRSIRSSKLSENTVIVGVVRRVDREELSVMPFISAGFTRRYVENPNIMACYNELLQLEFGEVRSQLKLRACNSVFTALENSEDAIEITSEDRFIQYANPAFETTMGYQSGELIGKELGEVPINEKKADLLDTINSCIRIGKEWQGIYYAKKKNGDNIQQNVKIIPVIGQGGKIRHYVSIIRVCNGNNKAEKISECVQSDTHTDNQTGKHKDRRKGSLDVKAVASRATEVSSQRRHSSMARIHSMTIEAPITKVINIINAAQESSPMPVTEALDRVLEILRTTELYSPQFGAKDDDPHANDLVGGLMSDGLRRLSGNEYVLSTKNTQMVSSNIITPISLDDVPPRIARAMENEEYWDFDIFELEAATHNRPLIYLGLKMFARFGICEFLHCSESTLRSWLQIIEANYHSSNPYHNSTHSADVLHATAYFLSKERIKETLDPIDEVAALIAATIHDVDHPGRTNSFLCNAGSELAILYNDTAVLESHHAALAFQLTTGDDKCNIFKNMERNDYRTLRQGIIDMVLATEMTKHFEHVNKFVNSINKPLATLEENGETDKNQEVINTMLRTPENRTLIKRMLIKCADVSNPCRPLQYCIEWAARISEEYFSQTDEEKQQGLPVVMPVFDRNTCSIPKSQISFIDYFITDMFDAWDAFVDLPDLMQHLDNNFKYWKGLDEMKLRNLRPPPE
Chain of High affinity cGMP-specific 3',5'-cyclic phosphodiesterase 9A (O76083 whole entry): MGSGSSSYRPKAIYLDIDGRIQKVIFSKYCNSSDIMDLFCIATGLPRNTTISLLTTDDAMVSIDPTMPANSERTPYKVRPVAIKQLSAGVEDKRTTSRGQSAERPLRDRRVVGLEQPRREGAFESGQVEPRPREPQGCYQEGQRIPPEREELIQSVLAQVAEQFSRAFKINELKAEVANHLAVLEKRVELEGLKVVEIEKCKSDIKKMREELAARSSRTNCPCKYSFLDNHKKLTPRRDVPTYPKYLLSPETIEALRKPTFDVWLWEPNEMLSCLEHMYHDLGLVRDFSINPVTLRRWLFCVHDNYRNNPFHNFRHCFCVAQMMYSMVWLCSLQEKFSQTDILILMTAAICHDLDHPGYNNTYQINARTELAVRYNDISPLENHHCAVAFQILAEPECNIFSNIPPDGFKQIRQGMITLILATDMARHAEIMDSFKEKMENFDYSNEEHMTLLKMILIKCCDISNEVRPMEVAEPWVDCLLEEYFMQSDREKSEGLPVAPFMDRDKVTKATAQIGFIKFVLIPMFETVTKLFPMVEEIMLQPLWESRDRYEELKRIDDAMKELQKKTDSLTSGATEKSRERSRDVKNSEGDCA
Chain of 3',5'-cyclic-AMP phosphodiesterase 4C (Q08493 whole entry): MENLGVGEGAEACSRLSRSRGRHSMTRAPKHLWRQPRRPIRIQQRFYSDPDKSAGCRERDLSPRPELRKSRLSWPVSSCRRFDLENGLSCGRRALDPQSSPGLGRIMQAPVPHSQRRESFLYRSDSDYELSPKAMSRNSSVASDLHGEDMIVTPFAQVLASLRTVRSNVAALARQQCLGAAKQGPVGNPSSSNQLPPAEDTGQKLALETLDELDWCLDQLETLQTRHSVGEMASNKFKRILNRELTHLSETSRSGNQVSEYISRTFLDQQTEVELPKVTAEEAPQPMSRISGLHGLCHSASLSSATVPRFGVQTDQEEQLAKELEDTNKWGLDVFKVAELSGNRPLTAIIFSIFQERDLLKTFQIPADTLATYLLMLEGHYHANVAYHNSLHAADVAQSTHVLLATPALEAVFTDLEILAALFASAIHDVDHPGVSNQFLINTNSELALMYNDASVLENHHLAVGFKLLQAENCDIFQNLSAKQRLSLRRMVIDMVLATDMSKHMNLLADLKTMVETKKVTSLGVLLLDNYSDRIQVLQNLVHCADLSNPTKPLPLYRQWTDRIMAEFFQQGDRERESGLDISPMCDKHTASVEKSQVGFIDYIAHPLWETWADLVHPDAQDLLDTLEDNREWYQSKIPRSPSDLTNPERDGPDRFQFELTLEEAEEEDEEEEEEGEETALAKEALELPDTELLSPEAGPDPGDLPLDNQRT
Chain of cAMP and cAMP-inhibited cGMP 3',5'-cyclic phosphodiesterase 10A (Q9Y233 whole entry): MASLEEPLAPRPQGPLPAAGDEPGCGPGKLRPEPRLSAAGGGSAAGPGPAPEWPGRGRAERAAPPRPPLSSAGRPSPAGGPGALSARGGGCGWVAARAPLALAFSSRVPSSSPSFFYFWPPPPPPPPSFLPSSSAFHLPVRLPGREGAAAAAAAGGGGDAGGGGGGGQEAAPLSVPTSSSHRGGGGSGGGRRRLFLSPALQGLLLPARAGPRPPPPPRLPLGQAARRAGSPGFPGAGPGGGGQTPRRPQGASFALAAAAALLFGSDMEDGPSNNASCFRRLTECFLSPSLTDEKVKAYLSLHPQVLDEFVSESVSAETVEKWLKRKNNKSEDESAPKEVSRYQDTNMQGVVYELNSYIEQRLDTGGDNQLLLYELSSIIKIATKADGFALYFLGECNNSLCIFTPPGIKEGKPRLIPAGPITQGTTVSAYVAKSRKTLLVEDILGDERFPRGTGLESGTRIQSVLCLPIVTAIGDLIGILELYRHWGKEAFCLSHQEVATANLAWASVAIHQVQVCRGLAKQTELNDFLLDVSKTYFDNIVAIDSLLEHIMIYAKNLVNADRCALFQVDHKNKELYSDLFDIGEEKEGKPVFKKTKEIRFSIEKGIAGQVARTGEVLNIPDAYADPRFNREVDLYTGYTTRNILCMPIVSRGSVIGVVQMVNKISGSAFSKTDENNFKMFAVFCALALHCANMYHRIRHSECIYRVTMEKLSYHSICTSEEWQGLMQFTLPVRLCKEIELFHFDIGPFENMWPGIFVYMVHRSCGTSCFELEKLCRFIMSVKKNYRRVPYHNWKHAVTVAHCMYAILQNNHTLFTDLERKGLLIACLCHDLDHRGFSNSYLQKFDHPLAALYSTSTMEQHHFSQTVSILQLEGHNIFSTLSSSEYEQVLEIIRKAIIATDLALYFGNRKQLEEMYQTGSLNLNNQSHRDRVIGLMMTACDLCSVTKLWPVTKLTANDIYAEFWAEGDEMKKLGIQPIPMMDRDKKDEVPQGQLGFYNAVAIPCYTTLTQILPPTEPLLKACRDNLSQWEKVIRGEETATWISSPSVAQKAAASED

CCCCCC[C@H]([C@H](C)O)n1cnc2c(N)ncnc21 [(+)-EHNA]
IC50 [1]: > 16 µM
IC50 (Phosphodiesterase 3): > 16 µM
Papp [2]: 34 ×10⁻⁶ cm/s
solubility kinetic [3]: > 65 µg/mL
IC50 (Phosphodiesterase 1): > 16 µM
Papp [4]: 18 ×10⁻⁶ cm/s
IC50 [5]: > 16 µM
IC50 [6]: > 16 µM
IC50 [7]: 0.635 µM
IC50 [8]: > 16 µM
half-life [9]: 31 min
IC50 [10]: > 16 µM
IC50 [11]: > 16 µM
IC50 [12]: > 16 µM
IC50 [13]: > 16 µM
IC50 [14]: > 16 µM
